Laboratory results taken from ChEMBL document CHEMBL1133678, “Synthesis of new indeno[1,2-c]isoquinolines: cytotoxic non-camptothecin topoisomerase I inhibitors” (2000).

What was measured:
[1] = tested on: HCT-116; assay: Antiproliferative activity was determined for 50% growth inhibition against human colon HCT116 cell line; assay type: functional; settings: Homo sapiens, HCT-116
In short: (§1)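 Human cancer cell lines from the roughly 55-line panel. GI50 is the concentration giving 50% growth inhibition. The test range was 10^-4 to 10^-8 M. Values outside the range were set to the minimum (10^-8 M) or the maximum (10^-4 M).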

[2] = target: T1, DNA topoisomerase 1 (Homo sapiens) (UniProt P11387); assay: Inhibitory activity of compound against human recombinant DNA topoisomerase I mediated DNA cleavage; Weak activity
T1 sequence (whole entry): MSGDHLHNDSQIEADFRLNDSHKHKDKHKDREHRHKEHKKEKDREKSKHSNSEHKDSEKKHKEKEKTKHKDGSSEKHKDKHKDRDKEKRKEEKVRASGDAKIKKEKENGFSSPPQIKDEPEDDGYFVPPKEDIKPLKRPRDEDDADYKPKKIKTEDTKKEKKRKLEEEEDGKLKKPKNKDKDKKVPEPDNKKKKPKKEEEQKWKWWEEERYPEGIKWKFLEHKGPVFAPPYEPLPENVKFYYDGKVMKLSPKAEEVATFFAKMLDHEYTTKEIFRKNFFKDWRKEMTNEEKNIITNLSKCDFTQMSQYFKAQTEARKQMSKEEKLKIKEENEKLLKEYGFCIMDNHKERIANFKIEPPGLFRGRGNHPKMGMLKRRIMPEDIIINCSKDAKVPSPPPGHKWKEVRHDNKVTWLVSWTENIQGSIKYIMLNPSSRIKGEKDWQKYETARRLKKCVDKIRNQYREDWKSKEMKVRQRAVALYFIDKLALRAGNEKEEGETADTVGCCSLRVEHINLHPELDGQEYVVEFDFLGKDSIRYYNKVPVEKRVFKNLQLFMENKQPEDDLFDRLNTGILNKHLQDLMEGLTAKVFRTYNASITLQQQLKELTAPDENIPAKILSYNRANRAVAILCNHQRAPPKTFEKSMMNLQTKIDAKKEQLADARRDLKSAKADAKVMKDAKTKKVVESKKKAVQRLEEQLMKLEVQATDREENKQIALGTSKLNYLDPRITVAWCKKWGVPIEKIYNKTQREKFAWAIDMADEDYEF

[3] = tested on: HOP-62; assay: Antiproliferative activity was determined for 50% growth inhibition against human lung HOP-62 cell line; assay type: functional; settings: Homo sapiens, HOP-62; in short: as §1
[4] = tested on: DU-145; assay: Antiproliferative activity was determined for 50% growth inhibition against human Prostate DU-145 cell line; assay type: functional; settings: Homo sapiens, DU-145; in short: as §1
[5] = tested on: UACC-62; assay: Antiproliferative activity was determined for 50% growth inhibition against human melanoma UACC-62 cell line; assay type: functional; settings: Homo sapiens, UACC-62; in short: as §1
[6] = tested on: SN12C; assay: Antiproliferative activity was determined for 50% growth inhibition against human renal SN12C cell line; assay type: functional; settings: Homo sapiens, SN12C; in short: as §1
[7] = tested on: SF-539; assay: Antiproliferative activity was determined for 50% growth inhibition against human CNS SF-539 cell line; assay type: functional; in short: as §1
[8] = tested on: MDA-MB-435; assay: Antiproliferative activity was determined for 50% growth inhibition against human breast MDA-MB-435 cell line; assay type: functional; settings: Homo sapiens, MDA-MB-435; in short: as §1
[9] = tested on: OVCAR-3; assay: Antiproliferative activity was determined for 50% growth inhibition against human ovarian OVCAR-3 cell line; assay type: functional; in short: as §1
[10] = tested on: Panel (Carcinoma cell lines); assay: Mean graph midpoint for growth inhibition of all human cancer cell lines; assay type: functional; set-up: unit: µM
In short: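 Mean graph midpoint across all cell lines successfully tested in the roughly 55-line human cancer panel. Each line's GI50 is the 50% growth-inhibition concentration, tested over 10^-4 to 10^-8 M. Out-of-range values were set to 10^-8 M or 10^-4 M before averaging.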

[11] = tested on: DU-145; assay: Antiproliferative activity was determined for 50% growth inhibition against human Prostate c; assay type: functional; settings: DU-145, Prostate gland; in short: as §1

GI50 [1] [nM] | Activity [2] | GI50 [4] [nM] | GI50 [8] [nM] | GI50 ([9]; Homo sapiens, OVCAR-3) [nM] | GI50 [11] [nM] | GI50 [9] [nM] | Compound | GI50 [3] [nM] | GI50 [5] [nM] | GI50 [6] [nM] | GI50 ([7]; Homo sapiens, SF-539) [nM] | MGM [10] | GI50 [7] [nM]
3860 | Weak activity | 3500 | 3700 | 5870 | – | – | O=C1c2ccccc2-c2c1c1ccccc1c(=O)n2CCCl | 3810 | 8080 | 4390 | 2480 | 4.37 | –
100 | – | – | 790 | – | < 10 | 350 | COc1cc2c3c(n(CCCNCCO)c(=O)c2cc1OC)-c1cc2c(cc1C3=O)OCO2.Cl | 20 | 30 | < 10 | – | 0.11 | 40
